Most compounds without a hit are left out; they make up all but 1.4% or so of the library.
core dimer inh = HCV core protein dimerization inhibition; AID 1899; 0.33% of 300,000 active; inhibition, % at 5 µM; TR-FRET GST/Flag-core106 dimerization, 1536-well;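 active means inhibition above the mean of all tested compounds plus 3 SD, set per screening campaign, cut at about 45% in these data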
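Test system: GST/Flag-tagged HCV core106 proteins; Medium: KF-containing HEPES buffer, pH 7.45, DTT, CHAPS, BSA; Times: compound-protein-antibody incubation 4 h at 22.5 °C; Detection: TR-FRET 671 and 617 nm emission; Benchmarks: wells lacking GST-core106 and wells with excess unlabelled core106.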
HCV NS3 hel inh = blocks Hepatitis C virus NS3 helicase unwinding; inhibition, % at 10.9 µM; 0.56% of 290,000 active; AID 1800; NS3 helicase DNA unwinding, Cy5 molecular beacon fluorescence;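 active means inhibition above the mean of all tested compounds plus 3 SD, set per campaign, cut at about 35% in these data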;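 further: 0% = DMSO wells and 100% = thioflavine S control wells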
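Assay system: hepatitis C virus NS3 helicase domain fragment enzyme. Also added: annealed dual-labelled DNA beacon duplex, ATP-started. Timing: 1 h reaction at 25 °C, ATP-initiated. Technique: Cy5 fluorescence at 0 and 60 min, beacon hairpin quenching. Evaluation: % inhibition of unwinding. Replication: one well per compound.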
ZTA DNA inh = blocks Epstein-Barr virus ZTA, an EBNA-1 counter-screen; P03206; ZTA-DNA binding, fluorescence polarization; inhibition, % at 11 µM; 0.15% of 320,000 active; AID 2234; in the data active means inhibition above about 33%
Target sequence (P03206 whole entry, looked up): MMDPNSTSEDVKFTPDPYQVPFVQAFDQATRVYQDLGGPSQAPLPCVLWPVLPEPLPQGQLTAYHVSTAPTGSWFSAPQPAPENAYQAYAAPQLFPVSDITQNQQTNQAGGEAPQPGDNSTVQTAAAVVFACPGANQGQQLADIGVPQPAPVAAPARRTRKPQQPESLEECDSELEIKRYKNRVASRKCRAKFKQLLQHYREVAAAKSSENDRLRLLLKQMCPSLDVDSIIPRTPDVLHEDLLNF
EBNA-1 inh = blocks EBNA-1 binding to DNA | EBNA-1 DNA binding, fluorescence polarization | AID 1950 | inhibition, % at 14.8 µM | 0.34% of 300,000 active; in the data active means inhibition above about 28%
UBC9 SUMO inh = SUMOylation inhibition. HTRF SUMOylation assay, SAE1/SAE2 + UBC9, in vitro. inhibition, % at 35 µM. P63279. 0.36% of 290,000 active; in the data active means inhibition above about 50%, passing the limit was not always enough
Target sequence (P63279 whole entry, looked up): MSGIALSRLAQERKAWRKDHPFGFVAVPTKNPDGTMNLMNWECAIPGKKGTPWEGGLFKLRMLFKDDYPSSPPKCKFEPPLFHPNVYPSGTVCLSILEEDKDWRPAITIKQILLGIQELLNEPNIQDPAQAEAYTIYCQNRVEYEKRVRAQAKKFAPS
EBNA-1 inh conf = EBNA-1 (EBV) inhibition, confirmation; Recombinant EBNA-1 DBD, Cy5-DNA fluorescence polarization; inhibition, % at 14.8 µM; shares compounds with EBNA-1 inh; 35% of 830 active;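 active means mean inhibition across replicates above a set limit taken from the earlier primary screen, cut at about 28% in these data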;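 further: plate controls were EBNA-1 protein with DMSO for no effect and wells lacking EBNA-1 for full effect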
ZTA counter trip = counter-screen for EBNA-1 inhibitors: Epstein-Barr virus ZTA inhibitors, triplicate; Zta-ZRE DNA binding, Cy5 fluorescence polarization; shares compounds with EBNA-1 inh; inhibition, % at 11.1 µM; 830 tested, under 10 active;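 active means mean inhibition over triplicates above a set limit taken from the primary EBNA-1 screen, cut at about 37% in these data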;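 further: purified full length Zta protein with Cy5 labeled ZRE DNA probe; 0% = Zta with DMSO and 100% = wells lacking Zta protein; inhibitors lower polarization by freeing the labeled DNA probe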
An asterisk follows results filed as active.

CCC(NC(=O)CSc1nnnn1C1CC1)c1ccc(Br)cc1 (stereo not drawn) was read as ZTA DNA inh 1.
Screening O=C(Nc1ccc2c(c1)OCO2)O[C@@H]1C[C@H]2CCC(=O)N3CC[C@@H](C1)[C@@H]23 returned core dimer inh -4, HCV NS3 hel inh 11, ZTA DNA inh 4, EBNA-1 inh 13 and UBC9 SUMO inh 4.
For Cn1c2ccccc2c2cnn(CC(=O)Nc3ccccc3Br)c(=O)c21 the results were core dimer inh 18, HCV NS3 hel inh 2, ZTA DNA inh 7, EBNA-1 inh 32*, UBC9 SUMO inh 46, EBNA-1 inh conf 11 and ZTA counter trip -2.
For Cc1ccc(NC(=O)CSc2nnc(NC(=O)c3ccc(S(=O)(=O)N4CCOCC4)cc3)s2)cc1 the results were core dimer inh 14, HCV NS3 hel inh 11, ZTA DNA inh 10, EBNA-1 inh 56*, UBC9 SUMO inh 17, EBNA-1 inh conf 84* and ZTA counter trip 11.
Screening Cc1ccccc1NC(=O)CN1CCN(Cc2ccccc2)CC1 returned core dimer inh -29, HCV NS3 hel inh 1, ZTA DNA inh -1, EBNA-1 inh -7 and UBC9 SUMO inh 0.
CCOc1ccc(C2C=C(c3ccc(C)cc3)Nc3nnnn32)cc1 (stereo not drawn) was read as core dimer inh 20, HCV NS3 hel inh -7, ZTA DNA inh 9, EBNA-1 inh 52*, UBC9 SUMO inh -11, EBNA-1 inh conf 2 and ZTA counter trip 6.
CCOc1ccc2oc(C(=O)NNC(=O)c3ccccc3O)c(C)c2c1 was read as core dimer inh 1, ZTA DNA inh -11, EBNA-1 inh 73*, EBNA-1 inh conf 6 and ZTA counter trip 1.
`CN(C)c1ccc(/C=N/NC(=O)c2cc(-c3ccc4c(c3)OCO4)n[nH]2)cc1` gave core dimer inh -5, HCV NS3 hel inh 16, ZTA DNA inh -6, EBNA-1 inh -11 and UBC9 SUMO inh 15.
For COc1ccc(OC)c(NC(=O)COC(=O)/C=C/c2ccc(Cl)cc2)c1 the results were core dimer inh 8, HCV NS3 hel inh 1, ZTA DNA inh -15, EBNA-1 inh 42*, UBC9 SUMO inh -2, EBNA-1 inh conf 15 and ZTA counter trip 9.
`O=C1c2c(O)cccc2Cc2cccc(O)c21` gave core dimer inh 59*, ZTA DNA inh -18, EBNA-1 inh 31*, EBNA-1 inh conf 17 and ZTA counter trip 11.
CCC(=O)c1ccc(N2CCN(C(=O)COc3ccc(F)cc3)CC2)c(F)c1 was read as core dimer inh 2, HCV NS3 hel inh 4, ZTA DNA inh 12, EBNA-1 inh 28*, UBC9 SUMO inh -10, EBNA-1 inh conf 5 and ZTA counter trip 9.
COc1cc(C(=O)NC(CCSC)C(=O)OCC(=O)C(C)(C)C)cc(OC)c1OC (stereo not drawn) was read as core dimer inh -1, HCV NS3 hel inh -11, ZTA DNA inh -3, EBNA-1 inh 0 and UBC9 SUMO inh 6.
For NC(=O)c1nn(-c2ccccc2)nc1NC(=O)Cn1nnc(-c2ccccc2)n1 the results were core dimer inh 14, HCV NS3 hel inh 16, ZTA DNA inh 1, EBNA-1 inh 46*, UBC9 SUMO inh 10, EBNA-1 inh conf 24 and ZTA counter trip 2.
Screening NNC(=O)c1oc2nc(-c3cccs3)cc(-c3ccco3)c2c1N returned core dimer inh -5, HCV NS3 hel inh -38, ZTA DNA inh 0, EBNA-1 inh -2 and UBC9 SUMO inh 65.
`CCOC(=O)c1ccc(NC(=O)CSc2nnc(NC(=O)c3ccc(S(=O)(=O)N4CCOCC4)cc3)s2)cc1` gave core dimer inh 4, HCV NS3 hel inh 2, ZTA DNA inh 7, EBNA-1 inh -4 and UBC9 SUMO inh 16.
`CC(=O)c1ccc(S(=O)(=O)N2CCC(NC(=O)Nc3cccc(F)c3)CC2)cc1` gave core dimer inh 2, HCV NS3 hel inh -7, ZTA DNA inh -7, EBNA-1 inh -1 and UBC9 SUMO inh 0.
